Results filed as inconclusive are left out. Calls of active or inactive are those of the source.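 How the source made its calls: active means duplicate-averaged calcium signal falling below the mean of the agonist-only control wells less 5 SD; inactive means the rest, inconclusive results apart.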

The test system of the experiment is Transient receptor potential cation channel subfamily C member 4 (TRPC4beta), mouse. The experiment is described as follows: blockers of DAMGO-driven mouse TRPC4 calcium entry – cell-based, HEK293 TRPC4beta/mu-opioid, Fluo-4 calcium flux, single concentration, SAR follow-up (AID 492988). The settings on record: DAMGO-evoked Fluo4 calcium flux, at 10 µM, hits give high values. Put shortly: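 System: HEK293 with TRPC4beta and mu-opioid receptor; also added: DAMGO, submaximal then ECmax; compound dosing: one concentration; times: 110 s compound preincubation, 110 s submaximal DAMGO exposure; detection: Fluo4 Ca2+ fluorescence; read-out: peak-minus-trough fluorescence over baseline, integrated ratio, mean % inhibition; replicates: duplicate wells per compound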
On the technique in general: A change in cytosolic calcium serves as a functional read-out for many receptors and channels.
One may read the inhibition as the drop in the measured response relative to a control, in per cent. For `c1ccc(-c2cc(N3CCCC3)nc3ccccc23)cc1`, the inhibition was 79.9%.

For the molecule `COCCN(C)c1cc(C)c2ccccc2n1`, the inhibition was 24.5% (inactive).

As for `COc1ccc(N2CCN(c3cc(C)c4ccccc4n3)CC2)cc1`, the inhibition was -82.8% (inactive).

As for `Cc1cc(N2CC(C)CC(C)C2)nc2ccccc12` (centres undefined), the inhibition is 32.4% (inactive).

Consider `FC(F)(F)c1cc(N2CCCC2)nc2ccccc12`, for which the inhibition is -10.6% (inactive).

With `Cc1cc(N2CCN(c3ncccn3)CC2)nc2ccccc12`, the inhibition is 6.42% (inactive).

Turning to `Cc1cc(N2CCCCC2)nc2c(C)cccc12`, the inhibition is 46.4%.

`Cc1ccnc(N2CCCCC2)c1`: the inhibition was 50.8%.

`Cc1cc(N2CCCC(O)C2)nc2ccccc12` (centres undefined): the inhibition is 69.3%.

Turning to `Cc1cc(N2CCN(CC3CCCO3)CC2)nc2ccccc12` (centres undefined), the inhibition was -51.3% (inactive).

As for `Cc1ccc2nc(N3CCCC3)cc(C)c2c1`, the inhibition is 93%.

Regarding `Cc1cc(N2CCCCC2)nc2ccc(F)cc12`, the inhibition was 72.9%.

Take `Cc1cc(N2CCCC2)nc2c(C)cccc12`: the inhibition is 70.1%.

For the molecule `Cc1cc(N2CCN(c3ccncc3)CC2)nc2ccccc12`, the inhibition was 29.5% (inactive).

`Cc1ccnc(N2CCCC2)n1`: the inhibition was 38% (inactive).

Regarding `Cc1cc(N(C)CCN(C)C)nc2ccccc12`, the inhibition is -249% (inactive).

For the molecule `Cc1cc(N2CCCC2)nc2ccc(F)cc12`, the inhibition was 91.3%.

As to `Cc1cc(N2CCN(C)CC2)nc2ccccc12`, the inhibition is -157% (inactive).

In the case of `Cc1cc(N2CCOc3ccccc32)nc2ccccc12`, the inhibition was 63%.

`Cc1cc(N2CCC[C@@H]2C)nc2ccccc12`: the inhibition was 90%.

On to `Cc1cc(N2CCCCC2)nc2ccccc12`, for which the inhibition is 90%.

`Cc1ccnc(N2CCCCC2)n1`: the inhibition was 38.2% (inactive).

On to `Cc1cc(N2CCOCC2)nc2ccccc12`, for which the inhibition is 42.6%.

Turning to `Cc1cc(N2CCC(N3CCOCC3)CC2)nc2ccccc12`, the inhibition is 11.7% (inactive).

Turning to `Cc1cc(N2CCN(c3ccccc3C#N)CC2)nc2ccccc12`, the inhibition was 42% (inactive).

On to `COc1ccccc1N1CCN(c2cc(C)c3ccccc3n2)CC1`, for which the inhibition was 72.2%.

In the case of `FC(F)(F)c1cc(N2CCCCC2)nc2ccccc12`, the inhibition is 39.7% (inactive).

As to `CCN(CC)c1cc(C)c2ccccc2n1`, the inhibition was 61.2%.

Take `Cc1cc(N2CCCC2)nc2ccccc12`: the inhibition is 84.9%.

For the molecule `c1ccc(-c2cc(N3CCCCC3)nc3ccccc23)cc1`, the inhibition was 55.9%.

On to `Cc1cc(N2CCNCC2)nc2ccccc12`, for which the inhibition was -292% (inactive).

Take `Cc1cc(N2CCC(C)CC2)nc2ccccc12`: the inhibition was 91.6%.

As to `Cc1ccnc(N2CCCC2)c1`, the inhibition was 44.1%.

As for `CCc1ccc2nc(N3CCCC3)cc(C)c2c1`, the inhibition is 91.5%.

For the origin of these results see PubChem BioAssay AID492988 (Johns Hopkins Ion Channel Center, 2010).
